Activity calls are given as the source filed them.
Experiments:
Assay type in all cases: functional, organism-based
[1] = tested on: Rattus norvegicus; assay: (§1) Antiarthritic activity in Lewis rat Freund's adjuvant-induced arthritis model assessed as reduction in arthritis index score at 2.5 mg/kg, ig administered through gavage pretreated for 1 hr followed by adjuvant challenge subsequent treatment for 9 days measured alternate days up to 24 days post dose
How it was run: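 AIA induced in female 8-week-old Lewis rats by one intradermal 0.1 mL CFA injection (10 mg heat-killed M. tuberculosis per mL paraffin oil) into right hind paw; controls received paraffin oil–water emulsion. Daily intragastric dosing from 1 h before induction through 9 d. Arthritis index scored; Kruskal–Wallis with Dunn's test; n = 10/group.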

[2] = tested on: Rattus norvegicus; assay: as §1, with “hind paw volume” for “arthritis index score”, “dose by plethysmometer” for “dose”
How it was run: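 Lewis rat AIA (female, 8 weeks; 0.1 mL CFA intradermally into right hind paw), dosed by gavage 1 h pre-induction then daily for 9 d. Plethysmometer volumes of injected (ipsilateral) and uninjected (contralateral) hind paws recorded separately. Two-way ANOVA with Dunnett's T3 test; n = 10/group.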

[3] = tested on: Rattus norvegicus; assay: as §1, with “mechanical withdrawal threshold” for “arthritis index score”
How it was run: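 Mechanical withdrawal threshold in Lewis AIA rats (right-paw CFA, gavage dosing 1 h pre-induction and daily 9 d), tested 1 h after dosing: 30 min habituation in individual cubicles, von Frey filament applied upward to mid-paw until withdrawal, 55 g cut-off, repeated twice at 10 min intervals; ipsilateral and contralateral paws recorded separately; n = 10.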

[4] = tested on: Rattus norvegicus; assay: Antiarthritic activity in Wistar rat type-2 collagen-induced arthritis model assessed as reduction in serum IL-1beta level at 1 mg/kg, ig via gavage administered 10 consecutive days starting from day 20 post type-2 collagen injection by ELISA method
How it was run: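 After 10 d gavage in Wistar CIA rats, trunk blood taken at sacrifice; serum stored at −70 °C. IL-1β and TNF-α measured by commercial ELISA kits per manufacturer. One-way ANOVA with Student–Newman–Keuls test; n = 10/group.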

[5] = tested on: Rattus norvegicus; assay: Antiarthritic activity in Wistar rat type-2 collagen-induced arthritis model assessed as reduction in cartilage space narrowing at 1 mg/kg, ig via gavage administered 10 consecutive days starting from day 20 post type-2 collagen injection by X-ray method
[6] = tested on: Rattus norvegicus; assay: Antiarthritic activity in Wistar rat type-2 collagen-induced arthritis model assessed as reduction in arthritis index score at 1 mg/kg, ig via gavage administered 10 consecutive days starting from day 20 post type-2 collagen injection
How it was run: (§2)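 CIA in male 7-week-old Wistar rats: chicken CII (2 mg/mL in 0.1 M acetic acid) emulsified 1:1 in BCG-containing adjuvant, two intradermal 0.3 mL injections 7 d apart; controls received 0.05 M acetic acid. Gavage from day 20 for 10 d. Scoring, plethysmometry (mean of both hind paws) and von Frey threshold at baseline, pre-dosing and alternate days; n = 10.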

[7] = tested on: Rattus norvegicus; assay: Antiarthritic activity in Wistar rat type-2 collagen-induced arthritis model assessed as reduction in bone erosion at 1 mg/kg, ig via gavage administered 10 consecutive days starting from day 20 post type-2 collagen injection by X-ray method
[8] = tested on: Rattus norvegicus; assay: Antiarthritic activity in Wistar rat type-2 collagen-induced arthritis model assessed as reduction in hind paw volume at 1 mg/kg, ig via gavage administered 10 consecutive days starting from day 20 post type-2 collagen injection by plethysmometer; how it was run: as §2
[9] = tested on: Rattus norvegicus; assay: Antiarthritic activity in Wistar rat type-2 collagen-induced arthritis model assessed as reduction in serum anti-type-2 collagen IgG level at 1 mg/kg, ig via gavage administered 10 consecutive days starting from day 20 post type-2 collagen injection by ELISA method
How it was run: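 Serum from Wistar CIA rats collected after completing 10 d gavage dosing (from day 20 post first CII injection) and assayed for anti-CII IgG using a rat anti-CII antibody ELISA kit. One-way ANOVA with Student–Newman–Keuls test; n = 10/group.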

[10] = tested on: Rattus norvegicus; assay: Antiarthritic activity in Wistar rat type-2 collagen-induced arthritis model assessed as reduction in bone degradation at 1 mg/kg, ig via gavage administered 10 consecutive days starting from day 20 post type-2 collagen injection by X-ray method
[11] = tested on: Rattus norvegicus; assay: Antiarthritic activity in Wistar rat type-2 collagen-induced arthritis model assessed as reduction in mechanical allodynia at 1 mg/kg, ig via gavage administered 10 consecutive days starting from day 20 post type-2 collagen injection; how it was run: as §2

Measured: Activity

COc1ccc2c(c1)c(CC(=O)O)c(C)n2C(=O)c1ccc(Cl)cc1
active: [1] | [2] | [3]

CN(Cc1cnc2nc(N)nc(N)c2n1)c1ccc(C(=O)N[C@@H](CCC(=O)O)C(=O)O)cc1
active: [4] | [5] | [6] | [7] | [8] | [9] | [10] | [11]
